The source made the active and inactive calls. No cut-off for these calls is given here.
Assays:
[1] = Induction of microtubule depolymerisation in rat A-10 cell line measured after 18 hrs by indirect immunofluorescence method; conditions: a10
How it was run: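 Rat A-10 cells, chosen because they arrest in interphase without significant mitotic accumulation, were exposed to compounds for 18 h. Cellular microtubules were then visualized by indirect immunofluorescence. EC50 values come from at least three independent experiments.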

[2] = Inhibition of bovine tubulin polymerization assessed as reduction in extent of assembly preincubated for 15 mins followed by addition of reaction mixture measured after 20 mins by turbidimetric assay; design: species or system Bos taurus
How it was run: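 After chilling, GTP was added (0.4 mM final). Turbidity at 350 nm was read after a jump from 0 °C to 30 °C.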

Bos taurus [3] = organism: Bos taurus; test: Inhibition of [3H]colchicine binding to bovine tubulin at 5 uM measured after 10 mins by scintillation counting
How it was run: (§1)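 Purified bovine brain tubulin at 1.0 µM was mixed with 5.0 µM [3H]colchicine and inhibitor, plus components that stabilize colchicine binding, in 5% DMSO; tubulin was added last, on ice. Binding ran 10 min at 37 °C and was stopped with ice water. Mixtures were filtered through stacked DEAE-cellulose filters, and bound radiolabel was measured by scintillation counting.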

Bos taurus [4] = organism: Bos taurus; test: Inhibition of [3H]colchicine binding to bovine tubulin at 1 uM measured after 10 mins by scintillation counting; how it was run: as §1
[5] = Antiproliferative activity against human SK-OV-3 MDR-1-6/6 cells expressing Pgp assessed as decrease in cell growth measured after 48 hrs by SRB method; assay type: functional; conditions: SK-OV-3, 48 h
MDA-MB-435 [6] = test: Antiproliferative activity against human MDA-MB-435 cell line assessed as inhibition of cell proliferation measured after 48 hrs by SRB assay; assay type: functional, cell-based; conditions: MDA-MB-435, 48 h
How it was run: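 MDA-MB-435 melanoma cells were assessed by sulforhodamine B assay. IC50 is the mean ± SD of at least three independent experiments, each run in triplicate.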

U-251 [7] = test: Cytotoxicity against human U251 cell line assessed as inhibition of cell growth after 48 hrs by SRB assay; assay type: functional, cell-based; conditions: U-251, 48 h
HeLa = test: Antiproliferative activity against human HeLa cells assessed as decrease in cell growth measured after 48 hrs by SRB method; assay type: functional, cell-based
[8] = Relative resistance, ratio of IC50 for inhibition of beta3 Tubulin (unknown origin) expressed in human HeLa cell line assessed as inhibition of cell proliferation to IC50 antiproliferative activity against human HeLa cells
SK-OV-3 [9] = test: Antiproliferative activity against human SK-OV-3 cells assessed as decrease in cell growth measured after 48 hrs by SRB method; assay type: functional, cell-based; conditions: SK-OV-3, 48 h
[10] = Relative resistance, ratio of IC50 for antiproliferative activity against human SK-OV-3 MDR-1-6/6 cells expressing Pgp to IC50 antiproliferative activity against human SK-OV-3 cells; assay type: functional
A549 = test: Cytotoxicity against human A549 cells assessed as inhibition of cell growth measured after 48 hrs by SRB assay; assay type: functional
EKVX = test: Cytotoxicity against human EKVX cells assessed as inhibition of cell growth measured after 48 hrs by SRB assay; assay type: functional
HOP-62 = test: Cytotoxicity against human HOP-62 cells assessed as inhibition of cell growth measured after 48 hrs by SRB assay; assay type: functional
HOP-92 = test: Cytotoxicity against human HOP-92 cells assessed as inhibition of cell growth measured after 48 hrs by SRB assay; assay type: functional
NCI-H226 = test: Cytotoxicity against human NCI-H226 cells assessed as inhibition of cell growth measured after 48 hrs by SRB assay; assay type: functional
NCI-H23 = test: Cytotoxicity against human NCI-H23 cells assessed as inhibition of cell growth measured after 48 hrs by SRB assay; assay type: functional
NCI-H460 = test: Cytotoxicity against human NCI-H460 cells assessed as inhibition of cell growth measured after 48 hrs by SRB assay; assay type: functional
SF-268 = test: Cytotoxicity against human SF-268 cells assessed as inhibition of cell growth measured after 48 hrs by SRB assay; assay type: functional
SF-295 = test: Cytotoxicity against human SF-295 cells assessed as inhibition of cell growth measured after 48 hrs by SRB assay; assay type: functional
SF-539 = test: Cytotoxicity against human SF-539 cells assessed as inhibition of cell growth measured after 48 hrs by SRB assay; assay type: functional
SNB-19 = test: Cytotoxicity against human SNB-19 cells assessed as inhibition of cell growth measured after 48 hrs by SRB assay; assay type: functional
SNB-75 = test: Cytotoxicity against human SNB-75 cells assessed as inhibition of cell growth measured after 48 hrs by SRB assay; assay type: functional
U-251 [11] = test: Cytotoxicity against human U-251 cells assessed as inhibition of cell growth measured after 48 hrs by SRB assay; assay type: functional
786-0 = test: Cytotoxicity against human 786-0 cells assessed as inhibition of cell growth measured after 48 hrs by SRB assay; assay type: functional
A498 = test: Cytotoxicity against human A498 cells assessed as inhibition of cell growth measured after 48 hrs by SRB assay; assay type: functional
SN12C = test: Cytotoxicity against human SN12C cells assessed as inhibition of cell growth measured after 48 hrs by SRB assay; assay type: functional
COLO 205 = test: Cytotoxicity against human COLO 205 cells assessed as inhibition of cell growth measured after 48 hrs by SRB assay; assay type: functional
HCC 2998 = test: Cytotoxicity against human HCC 2998 cells assessed as inhibition of cell growth measured after 48 hrs by SRB assay; assay type: functional
HCT-116 = test: Cytotoxicity against human HCT-116 cells assessed as inhibition of cell growth measured after 48 hrs by SRB assay; assay type: functional
HT-29 = test: Cytotoxicity against human HT-29 cells assessed as inhibition of cell growth measured after 48 hrs by SRB assay; assay type: functional
KM12 = test: Cytotoxicity against human KM12 cells assessed as inhibition of cell growth measured after 48 hrs by SRB assay; assay type: functional
SW-620 = test: Cytotoxicity against human SW-620 cells assessed as inhibition of cell growth measured after 48 hrs by SRB assay; assay type: functional
IGROV-1 = test: Cytotoxicity against human IGROV-1 cells assessed as inhibition of cell growth measured after 48 hrs by SRB assay; assay type: functional
OVCAR-3 = test: Cytotoxicity against human OVCAR-3 cells assessed as inhibition of cell growth measured after 48 hrs by SRB assay; assay type: functional
OVCAR-4 = test: Cytotoxicity against human OVCAR-4 cells assessed as inhibition of cell growth measured after 48 hrs by SRB assay; assay type: functional
OVCAR-5 = test: Cytotoxicity against human OVCAR-5 cells assessed as inhibition of cell growth measured after 48 hrs by SRB assay; assay type: functional
OVCAR-8 = test: Cytotoxicity against human OVCAR-8 cells assessed as inhibition of cell growth measured after 48 hrs by SRB assay; assay type: functional
NCI/ADR-RES = test: Cytotoxicity against human NCI/ADR-RES cells assessed as inhibition of cell growth measured after 48 hrs by SRB assay; assay type: functional
SK-OV-3 [12] = test: Cytotoxicity against human SK-OV-3 cells assessed as inhibition of cell growth measured after 48 hrs by SRB assay; assay type: functional
LOX IMVI = test: Cytotoxicity against human LOX IMVI cells assessed as inhibition of cell growth measured after 48 hrs by SRB assay; assay type: functional
Malme-3M = test: Cytotoxicity against human Malme-3M cells assessed as inhibition of cell growth measured after 48 hrs by SRB assay; assay type: functional
M14 = test: Cytotoxicity against human M14 cells assessed as inhibition of cell growth measured after 48 hrs by SRB assay; assay type: functional
MDA-MB-435 [13] = test: Cytotoxicity against human MDA-MB-435 cells assessed as inhibition of cell growth measured after 48 hrs by SRB assay; assay type: functional
SK-MEL-2 = test: Cytotoxicity against human SK-MEL-2 cells assessed as inhibition of cell growth measured after 48 hrs by SRB assay; assay type: functional
SK-MEL-28 = test: Cytotoxicity against human SK-MEL-28 cells assessed as inhibition of cell growth measured after 48 hrs by SRB assay; assay type: functional
[14] = Cytotoxicity against human SK-MEL-5 cells assessed as inhibition of cell growth measured after 48 hrs by SRB assay; assay type: functional
UACC-62 = test: Cytotoxicity against human UACC-62 cells assessed as inhibition of cell growth measured after 48 hrs by SRB assay; assay type: functional
PC-3 = test: Cytotoxicity against human PC-3 cells assessed as inhibition of cell growth measured after 48 hrs by SRB assay; assay type: functional
DU-145 = test: Cytotoxicity against human DU-145 cells assessed as inhibition of cell growth measured after 48 hrs by SRB assay; assay type: functional
MCF7 = test: Cytotoxicity against human MCF7 cells assessed as inhibition of cell growth measured after 48 hrs by SRB assay; assay type: functional
Hs-578T = test: Cytotoxicity against human Hs-578T cells assessed as inhibition of cell growth measured after 48 hrs by SRB assay; assay type: functional
BT-549 = test: Cytotoxicity against human BT-549 cells assessed as inhibition of cell growth measured after 48 hrs by SRB assay; assay type: functional
T47D = test: Cytotoxicity against human T47D cells assessed as inhibition of cell growth measured after 48 hrs by SRB assay; assay type: functional
CCRF-CEM = test: Cytotoxicity against human CCRF-CEM cells assessed as inhibition of cell growth measured after 48 hrs by SRB assay; assay type: functional
HL-60(TB) = test: Cytotoxicity against human HL-60(TB) cells assessed as inhibition of cell growth measured after 48 hrs by SRB assay; assay type: functional
K562 = test: Cytotoxicity against human K562 cells assessed as inhibition of cell growth measured after 48 hrs by SRB assay; assay type: functional
MOLT-4 = test: Cytotoxicity against human MOLT-4 cells assessed as inhibition of cell growth measured after 48 hrs by SRB assay; assay type: functional
SR = test: Cytotoxicity against human SR cells assessed as inhibition of cell growth measured after 48 hrs by SRB assay; assay type: functional
U-251 [15] = test: Antitumour activity against human U251 cells xenografted in NCr athymic nude nu/nu mouse assessed as decrease in tumour growth at 50 mg/kg once in a week; assay type: functional, organism-based

## COc1ccc(N(C)c2nc(C)nc3c2CCC3)cc1
[1]
  EC50: 26 nM
[2]
  IC50: 1600 nM
Bos taurus [3]
  inhibition: 92%
Bos taurus [4]
  inhibition: 70%
[5]
  IC50: 16.4 nM

## COc1cccc2cc(N(C)c3ncnc4c3CCC4)ccc12
[1]
  EC50: 184 nM
MDA-MB-435 [6]
  IC50: 34 nM
U-251 [7]
  IC50: 72.5 nM
[2]
  IC50: 1200 nM
Bos taurus [3]
  inhibition: 93%
Bos taurus [4]
  inhibition: 77%
HeLa
  IC50: 56.4 nM
[8]
  Ratio IC50: 0.8
SK-OV-3 [9]
  IC50: 37 nM
[5]
  IC50: 74 nM
[10]
  Ratio IC50: 2

## CC(=O)O[C@H]1C(=O)[C@@]2(C)[C@H]([C@H](OC(=O)c3ccccc3)[C@]3(O)C[C@H](OC(=O)[C@H](O)[C@@H](NC(=O)c4ccccc4)c4ccccc4)C(C)=C1C3(C)C)[C@]1(OC(C)=O)CO[C@@H]1C[C@@H]2O [PACLITAXEL]
A549
  GI50: 6.3 nM
EKVX
  GI50: 79 nM
HOP-62
  GI50: 19 nM
HOP-92
  GI50: 25 nM
NCI-H226
  GI50: 3.9 nM
NCI-H23
  GI50: 6.3 nM
NCI-H460
  GI50: 6.3 nM
SF-268
  GI50: 5 nM
SF-295
  GI50: 25 nM
SF-539
  GI50: 5 nM
SNB-19
  GI50: 10 nM
SNB-75
  GI50: 7.9 nM
U-251 [11]
  GI50: 6.3 nM
786-0
  GI50: 39 nM
A498
  GI50: 7.9 nM
SN12C
  GI50: 6.3 nM
COLO 205
  GI50: 7.9 nM
HCC 2998
  GI50: 1 nM
HCT-116
  GI50: 4 nM
HT-29
  GI50: 5 nM
KM12
  GI50: 5 nM
SW-620
  GI50: 4 nM
IGROV-1
  GI50: 6.3 nM
OVCAR-3
  GI50: 4 nM
OVCAR-4
  GI50: 630 nM
OVCAR-5
  GI50: 7.9 nM
OVCAR-8
  GI50: 7.9 nM
NCI/ADR-RES
  GI50: 630 nM
SK-OV-3 [12]
  GI50: 6.3 nM
LOX IMVI
  GI50: 5 nM
Malme-3M
  GI50: 50 nM
M14
  GI50: 5 nM
MDA-MB-435 [13]
  GI50: 4 nM
SK-MEL-2
  GI50: 400 nM
SK-MEL-28
  GI50: 400 nM
[14]
  GI50: 5 nM
UACC-62
  GI50: 5 nM
PC-3
  GI50: 6.3 nM
DU-145
  GI50: 6.3 nM
MCF7
  GI50: 4 nM
Hs-578T
  GI50: 5 nM
BT-549
  GI50: 4 nM
T47D
  GI50: 12.5 nM
CCRF-CEM
  GI50: 5 nM
HL-60(TB)
  GI50: 4 nM
K562
  GI50: 6.3 nM
MOLT-4
  GI50: 5 nM
SR
  GI50: 6.3 nM

## COc1ccc(/C=C\c2cc(OC)c(OC)c(OC)c2)cc1O [COMBRETASTATIN A4]
[1]
  EC50: 13 nM
[5]
  IC50: 6.6 nM

## COc1ccc(N(C)c2nc(C)nc3c2CCC3)c2ccccc12
[1]
  EC50: 500 nM
MDA-MB-435 [6]
  IC50: 230 nM
U-251 [7]
  IC50: 35.1 nM
[2]
  IC50: 1400 nM
Bos taurus [3]
  inhibition: 72%
HeLa
  IC50: 250 nM
[8]
  Ratio IC50: 0.7
SK-OV-3 [9]
  IC50: 330 nM
[5]
  IC50: 400 nM
[10]
  Ratio IC50: 1.2

## Cn1nnc2c(C(N)=O)ncn2c1=O
U-251 [15]
  inhibition: Active
